Assay results published in ChEMBL document CHEMBL5154634, “A Modular Synthetic Route Involving N-Aryl-2-nitrosoaniline Intermediates Leads to a New Series of 3-Substituted Halogenated Phenazine Antibacterial Agents” (J Med Chem, 2021).
Converted amounts (≈) assume the structure as drawn.

Tests used:
Enterococcus faecium [1] = assay: Bactericidal activity against methicillin-resistant vancomycin-resistant Enterococcus faecium ATCC 700221 planktonic cells assessed as planktonic eradication incubated for 24 hrs followed by incubation for overnight in fresh medium by Calgary biofilm device assay; format: functional
Procedure, shortened: (§1)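 Calgary biofilm device. Biofilms grown 24 h at 37 °C in TSB with 0.5% glucose, then challenged 24 h with twofold compound dilutions. 20 μL of challenge medium transferred into fresh TSB with 0.5% glucose and incubated overnight at 37 °C. MBC is the concentration with no visible turbidity. At least three independent experiments.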

Enterococcus faecium [2] = assay: Antibiofilm activity against methicillin-resistant vancomycin-resistant Enterococcus faecium ATCC 700221 biofilms assessed as biofilm eradication incubated for 24 hrs followed by incubation for 24 hrs in fresh medium by Calgary biofilm device assay; format: functional
Procedure, shortened: (§2)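 Calgary biofilm device. Mid-log culture diluted 1000-fold in TSB with 0.5% glucose; biofilms grown on pegs 24 h at 37 °C. Pegs washed and challenged with twofold compound dilutions for 24 h at 37 °C, then moved to fresh medium for 24 h. MBEC is the lowest concentration leaving wells non-turbid. At least three independent experiments.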

Enterococcus faecium [3] = assay: Antibacterial activity against vancomycin-resistant Enterococcus faecium ATCC 700221 assessed as bacterial growth inhibition incubated for 16 hrs by broth microdilution susceptibility test; format: functional
Procedure, shortened: (§3)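 CLSI broth microdilution with 11 twofold dilutions (0.05–50 μM). Medium was LB for the staphylococci and BHI for VRE 700221. About 10^5 cells per well from a log-phase culture. […] DMSO vehicle up to 0.5% v/v. At least three independent experiments.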

[4] = system: Mycobacterium tuberculosis; assay: Antibacterial activity against Mycobacterium tuberculosis CDC1551 assessed as bacterial growth inhibition incubated for 5 days by luminescence based analysis; format: functional; details: CDC1551, 120 h, time 5 day
Procedure, shortened: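 Bioluminescent Mtb-lux CDC1551 reporter grown in Middlebrook 7H9 with 0.05% Tween 80, 10% OADC and kanamycin to OD600 0.4–0.8, then diluted to OD600 0.02. Added to twofold drug dilutions (0.003–200 μM). Incubated 5 days at 37 °C, 5% CO2. Luminescence read against 1% DMSO and 10 μM rifampicin controls to give % growth inhibition. MIC taken from a modified Gompertz fit.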

Enterococcus faecalis [5] = assay: Antibacterial activity against Enterococcus faecalis OG1RF ATCC 47077 assessed as bacterial growth inhibition incubated for 16 hrs by broth microdilution susceptibility test; format: functional
[6] = system: Staphylococcus epidermidis; assay: Antibacterial activity against methicillin-resistant Staphylococcus epidermidis ATCC 35984 assessed as bacterial growth inhibition incubated for 16 hrs by broth microdilution susceptibility test; format: functional
Procedure, shortened: (§4)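 CLSI broth microdilution with 11 twofold dilutions (0.05–50 μM). About 10^5 cells per well from a log-phase culture. DMSO vehicle up to 0.5% v/v. At least three independent experiments.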

[7] = system: Staphylococcus epidermidis; assay: Bactericidal activity against methicillin-resistant Staphylococcus epidermidis ATCC 35984 planktonic cells assessed as planktonic eradication incubated for 24 hrs followed by incubation for overnight in fresh medium by Calgary biofilm device assay; format: functional; procedure, shortened: as §1
Staphylococcus aureus [8] = assay: Antibacterial activity against methicillin-resistant Staphylococcus aureus BAA-1707 assessed as bacterial growth inhibition incubated for 16 hrs by broth microdilution susceptibility test; format: functional; procedure, shortened: as §4
J774 = assay: Cytotoxicity against mouse J774 cells assessed as reduction in cell viability […] by Alamar blue assay; format: toxicity, cell-based
Erythrocyte = assay: Hemolytic activity against human RBC at 200 uM measured after 1 hr; format: toxicity, cell-based
Procedure, shortened: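 2% hRBCs exposed to compound at 200 μM final, added from DMSO stock, for 1 h at 37 °C. Supernatant OD read at 405 nm. Hemolysis normalized between DMSO (0%) and Triton X (100%); three independent experiments.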

HepG2 = assay: Cytotoxicity against human HepG2 cells assessed as reduction in cell viability […] by Alamar blue assay; format: toxicity, cell-based
Staphylococcus aureus [9] = assay: Antibiofilm activity against methicillin-resistant Staphylococcus aureus BAA-1707 biofilms assessed as biofilm eradication incubated for 24 hrs followed by incubation for 24 hrs in fresh medium by Calgary biofilm device assay; format: functional; procedure, shortened: as §2
[10] = system: Staphylococcus epidermidis; assay: Antibiofilm activity against methicillin-resistant Staphylococcus epidermidis ATCC 35984 biofilms assessed as biofilm eradication incubated for 24 hrs followed by incubation for 24 hrs in fresh medium by Calgary biofilm device assay; format: functional; procedure, shortened: as §2
Staphylococcus aureus [11] = assay: Antibacterial activity against methicillin-resistant Staphylococcus aureus BAA-44 assessed as bacterial growth inhibition incubated for 16 hrs by broth microdilution susceptibility test; format: functional; procedure, shortened: as §3
Staphylococcus aureus [12] = assay: Bactericidal activity against methicillin-resistant Staphylococcus aureus BAA-1707 planktonic cells assessed as planktonic eradication incubated for 24 hrs followed by incubation for overnight in fresh medium by Calgary biofilm device assay; format: functional; procedure, shortened: as §1
Enterococcus faecalis [13] = assay: Bactericidal activity against […] Enterococcus faecalis OG1RF ATCC 47077 planktonic cells assessed as planktonic eradication incubated for 24 hrs followed by incubation for overnight in fresh medium by Calgary biofilm device assay; format: functional
Procedure, shortened: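 Calgary biofilm device in BHI. Biofilms grown 24 h at 37 °C and challenged 24 h with twofold compound dilutions. Challenge medium subcultured 1:10 into fresh BHI overnight at 37 °C. MBC is the concentration with no turbidity. At least three independent experiments.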

Enterococcus faecalis [14] = assay: Antibiofilm activity against Enterococcus faecalis OG1RF ATCC 47077 biofilms assessed as biofilm eradication incubated for 24 hrs followed by incubation for 24 hrs in fresh medium by Calgary biofilm device assay; format: functional
Procedure, shortened: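 Calgary biofilm device. Biofilms grown 24 h at 37 °C in BHI from mid-log culture diluted 1000-fold. Pegs washed and then challenged 24 h with twofold serial dilutions. Pegs moved to fresh BHI for 24 h recovery. MBEC = lowest concentration leaving no turbidity; at least three independent experiments.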

HeLa = assay: Cytotoxicity against human HeLa cells assessed as reduction in cell viability incubated for 24 hrs by LDH release assay; format: toxicity, cell-based
Procedure, shortened: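 HeLa cells in DMEM with 10% FBS, treated at 70–80% confluence with 25, 50 and 100 μM for 24 h. LDH in supernatant measured by 30 min reaction at room temperature, then stop solution and absorbance at 490 nm. Controls: 2% Triton X-100 (maximum), medium only, DMSO vehicle. Three independent experiments.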

SMILES	MBC (Enterococcus faecium [1]) [µM]	MBEC (Enterococcus faecium [2]) [µM]	MIC (Enterococcus faecium [3]) [µM]	MIC (Enterococcus faecalis [5]) [µM]	MIC [6] [µM]	MIC (Staphylococcus aureus [8]) [µM]	Activity (Erythrocyte)	MBEC (Staphylococcus aureus [9]) [µM]	MIC (Staphylococcus aureus [11]) [µM]	MBC (Staphylococcus aureus [12]) [µM]	also measured
Cc1ccc2nc3c(O)c(Br)c(Cl)c(Br)c3nc2c1C	0.78 (≈ 0.325 µg/mL)	0.3	0.08 (≈ 0.0333 µg/mL)	0.2 (≈ 0.0833 µg/mL)	≤ 0.05	0.05 (≈ 0.0208 µg/mL)	<= 1%				MIC [4]: 3.62 µM (≈ 1.51 µg/mL); MBC [7]: 3.13 µM (≈ 1.3 µg/mL); IC50 (J774): > 200 µM; IC50 (HepG2): > 200 µM
CCCCCCCCCC(=O)N[C@@H](Cc1c[nH]c2ccccc12)C(=O)N[C@H](CC(N)=O)C(=O)N[C@@H](CC(=O)O)C(=O)N[C@@H]1C(=O)NCC(=O)N[C@@H](CCCN)C(=O)N[C@@H](CC(=O)O)C(=O)N[C@H](C)C(=O)N[C@@H](CC(=O)O)C(=O)NCC(=O)N[C@H](CO)C(=O)N[C@@H]([C@H](C)CC(=O)O)C(=O)N[C@@H](CC(=O)c2ccccc2N)C(=O)O[C@@H]1C	375 (≈ 608 µg/mL)	93.8						>2000			
Oc1c(Br)c(Cl)c(Br)c2nc3ccc(Br)cc3nc12	4.69 (≈ 2.19 µg/mL)		0.3 (≈ 0.14 µg/mL)	0.78 (≈ 0.365 µg/mL)	0.1 (≈ 0.0467 µg/mL)		5.1%	12.5	1.56 (≈ 0.729 µg/mL)	12.5 (≈ 5.84 µg/mL)	MBEC [10]: 6.25 µM; MBC [7]: 6.25 µM (≈ 2.92 µg/mL)
Oc1cc(Cl)cc2nc3ccc(F)cc3nc12						6.25 (≈ 1.55 µg/mL)					
Cc1c(Br)ccc2nc3c(O)c(Br)c(Cl)c(Br)c3nc12	2.35 (≈ 1.13 µg/mL)	0.2	≤ 0.05	0.05 (≈ 0.0241 µg/mL)	0.1 (≈ 0.0481 µg/mL)	0.59 (≈ 0.284 µg/mL)	27%	75		75 (≈ 36.1 µg/mL)	MIC [4]: 0.88 µM (≈ 0.424 µg/mL); MBC (Enterococcus faecalis [13]): 1.56 µM (≈ 0.751 µg/mL); MBEC (Enterococcus faecalis [14]): 0.78 µM; IC50 (J774): > 200 µM; IC50 (HepG2): > 200 µM
Oc1c(Br)cc(Br)c2nc3cc(Cl)ccc3nc12						0.1 (≈ 0.0388 µg/mL)					
Oc1c(Br)c(Cl)c(Br)c2nc3c(Br)cccc3nc12		0.3	0.15 (≈ 0.0701 µg/mL)		0.1 (≈ 0.0467 µg/mL)		<= 1%	6.25	0.2 (≈ 0.0935 µg/mL)	3.13 (≈ 1.46 µg/mL)	MIC [4]: 3.91 µM (≈ 1.83 µg/mL); MBEC [10]: […]; IC50 (HeLa): 100 µM; MBC (Enterococcus faecalis [13]): 6.25 µM (≈ 2.92 µg/mL); IC50 (J774): > 200 µM; IC50 (HepG2): > 200 µM
Cc1cccc2nc3c(O)c(Br)c(SCCO)c(Br)c3nc12			12.5 (≈ 5.55 µg/mL)			6.25 (≈ 2.78 µg/mL)			6.25 (≈ 2.78 µg/mL)		
Cc1cccc2nc3c(O)cc(Cl)cc3nc12			3.13 (≈ 0.766 µg/mL)		[…]						
O=C(O)CN(CCN(CC(=O)O)CC(=O)O)CC(=O)O [EDETIC ACID]				500 (≈ 146 µg/mL)			<= 1%	>2000	125 (≈ 36.5 µg/mL)		MBC (Enterococcus faecalis [13]): > 2000 µM; MBEC (Enterococcus faecalis [14]): >2000 µM
Oc1c(Br)c(Cl)c(Br)c2nc3ccc(I)cc3nc12	4.69 (≈ 2.41 µg/mL)	3.13		1.56 (≈ 0.802 µg/mL)	0.3 (≈ 0.154 µg/mL)	0.15 (≈ 0.0772 µg/mL)	3%			12.5 (≈ 6.43 µg/mL)	MBEC [10]: 6.25 µM; MBC [7]: 6.25 µM (≈ 3.21 µg/mL)
Oc1cccc2nc3ccccc3nc12			> 50	> 50	37.5 (≈ 7.36 µg/mL)	50 (≈ 9.81 µg/mL)			50 (≈ 9.81 µg/mL)		
Oc1cc(Cl)cc2nc3ccc(Br)cc3nc12			> 50		> 50	9.38 (≈ 2.9 µg/mL)					
Cc1ccc2nc3c(O)cc(Cl)cc3nc2c1C			3.13 (≈ 0.81 µg/mL)	12.5 (≈ 3.23 µg/mL)	2.35 (≈ 0.608 µg/mL)	2.35 (≈ 0.608 µg/mL)			2.35 (≈ 0.608 µg/mL)		
Oc1cc(Cl)cc2nc3ccc(I)cc3nc12			3.13 (≈ 1.12 µg/mL)			0.78 (≈ 0.278 µg/mL)	1.9%	37.5	1.56 (≈ 0.556 µg/mL)	37.5 (≈ 13.4 µg/mL)	IC50 (HeLa): 100 µM
Oc1cc(Cl)cc2nc3c(Oc4ccccc4)cccc3nc12					3.13 (≈ 1.01 µg/mL)	3.13 (≈ 1.01 µg/mL)			3.13 (≈ 1.01 µg/mL)		
Oc1c(Br)c(Cl)c(Br)c2nc3ccc(F)cc3nc12	3.13 (≈ 1.27 µg/mL)		0.78 (≈ 0.317 µg/mL)			0.15 (≈ 0.061 µg/mL)	<= 1%		0.2 (≈ 0.0813 µg/mL)	12.5 (≈ 5.08 µg/mL)	MIC [4]: 1.71 µM (≈ 0.695 µg/mL); MBEC [10]: 12.5 µM; IC50 (HeLa): > 25 µM; MBC [7]: 12.5 µM (≈ 5.08 µg/mL); IC50 (J774): > 200 µM; IC50 (HepG2): > 200 µM
Cc1cccc2nc3c(O)c(Br)cc(Br)c3nc12						0.3 (≈ 0.11 µg/mL)					
c1ccc(CN(CCN(Cc2ccccn2)Cc2ccccn2)Cc2ccccn2)nc1	188 (≈ 79.8 µg/mL)	>2000		46.9 (≈ 19.9 µg/mL)		46.9 (≈ 19.9 µg/mL)	<= 1%	>2000	46.9 (≈ 19.9 µg/mL)	250 (≈ 106 µg/mL)	MBEC [10]: >2000 µM; MBC (Enterococcus faecalis [13]): 500 µM (≈ 212 µg/mL); MBEC (Enterococcus faecalis [14]): >2000 µM
